Bioassay records (PubChem BioAssay)
The list is not random: actives were taken first. Their share in the collection is about 3.9%.
CHO parental Ca – counter-screen: ATP calcium response change in parental CHO cells. parental CHO-K1, ATP-induced calcium, Fluo-8 fluorescence. inhibition, % at 5.6 µM. 0.63% of 330,000 active;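 active = inhibition above that plate's mean sample inhibition plus 3 SD, cut at about 26% in these data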;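 also: 0% = ATP-challenged DMSO wells and 100% = DMSO wells without ATP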
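Material: Parental CHO cells | Reagent: ATP | Compound dosing: Single nominal dose of 5.6 µM per compound | Detection: Intracellular calcium via Fluo-8 no-wash fluorescent dye | Read-out: % inhibition of ATP-induced calcium mobilization | Benchmarks: Low control ATP plus DMSO, high control DMSO only | Replicates: Singlicate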
TAAR1 antagonist – antagonists of human TAAR1 | Q96RJ0 | inhibition, % at 3 µM | CHO RD-HGA16 TAAR1, Fluo-8 calcium fluorescence, antagonist | AID 624466 | 1.5% of 360,000 active;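 active = inhibition above a per-plate cutoff, the mean inhibition of test compounds on that plate plus 3 SD, cut at about 49% in these data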;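 also: 0% = DMSO plus EC80 beta-PEA response and 100% = DMSO alone without agonist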
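Test system: hTAAR1-expressing CHO RD-HGA16 cells, Gα16-coupled; Probe or stimulus: EC80 β-phenethylamine stimulus; Compound dosing: single nominal final test compound concentration of 3 µM; Timing: 140 s kinetic read after compound, 140 s after agonist; Signal: Fluo-8 calcium-sensitive fluorescence; Measure: % inhibition of agonist calcium response; Controls: DMSO and EC80 PEA controls.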
OX1R antag-1 – antagonists of human orexin 1 receptor | O43613 | CHO/OX1R cells, Fluo-8 calcium fluorescence, orexin A | inhibition, % at 5 µM | 0.43% of 330,000 active | AID 434989;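 active = inhibition above its plate's threshold, mean inhibition of all tested compounds on the plate plus 3 SD, cut at about 37% in these data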;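 also: 0% = orexin A challenge wells and 100% = SB-334867-A antagonist wells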
Target sequence (O43613 whole entry, looked up): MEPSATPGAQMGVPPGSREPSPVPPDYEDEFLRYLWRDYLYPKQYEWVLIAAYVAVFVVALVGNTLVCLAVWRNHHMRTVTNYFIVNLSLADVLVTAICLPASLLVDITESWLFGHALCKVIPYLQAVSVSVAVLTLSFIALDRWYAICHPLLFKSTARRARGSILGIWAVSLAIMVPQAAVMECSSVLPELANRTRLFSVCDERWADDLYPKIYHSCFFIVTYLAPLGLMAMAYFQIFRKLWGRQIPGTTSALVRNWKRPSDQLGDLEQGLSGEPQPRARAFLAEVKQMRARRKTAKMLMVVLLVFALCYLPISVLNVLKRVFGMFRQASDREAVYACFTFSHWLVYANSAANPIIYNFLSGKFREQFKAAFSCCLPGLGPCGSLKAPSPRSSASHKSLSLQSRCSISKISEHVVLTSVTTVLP
OX1R antag-2 – antagonists of human orexin 1 receptor (OX1R); OX1R-expressing cells, FRET antagonist read-out; AID 485270; O43613; 1.8% of 330,000 active; inhibition, % at 6.6 µM; in the data active = inhibition mostly above about 38%, no sharp cut-off; inactive = mostly below about 40%;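 also: 0% = agonist challenge alone and 100% = reference antagonist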
TAAR1 ag – human TAAR1 agonism. Q96RJ0. CHO RD-HGA16 TAAR1, Fluo-8 calcium fluorescence; vehicle wells 0%, saturating PEA agonist 100%. activation, % at 3 µM. 0.99% of 360,000 active. AID 624467;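 active = activation above the mean activation of all test compounds in the run plus 3 SD, cut at about 38% in these data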
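Signal – calcium-sensitive Fluo-8 signal, excitation 470-495, emission 515-575 nm · System – RD-HGA16 (CHO) cells co-expressing Gα16 and hTAAR1 · Incubation – 17-24 h seeding, 75 min 37 °C dye, 30 min RT · Compound dosing – 3 µM single concentration · Repeats – no replicates (n 1)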
* marks the source's active call; other numbers are inactive results; x = no result shown.

SMILES | CHO parental Ca | TAAR1 antagonist | OX1R antag-1 | OX1R antag-2 | TAAR1 ag
Nc1nonc1-n1nnc(C(=O)N/N=C/c2cc(Br)cs2)c1-c1ccccc1 | 1 | 1 | 1 | 51* | 41*
COc1cc(C(=O)NN=Cc2ccc(N(C)C)cc2)cc(OC)c1OC | x | 7 | x | x | 1
COc1ccc(OC)c(NC(=O)c2ccc(CSc3nnc(C)s3)cc2)c1 | -28 | 20 | -18 | 34 | 2
COc1ccc(CCNC(=O)c2ccc3c(c2)N(Cc2ccc(F)cc2)CCS3)c(OC)c1 | -1 | 0 | -12 | 46* | 16
COc1ccccc1NC(=O)Nc1nc(CC(=O)NCc2ccc(F)cc2)cs1 | -8 | 52* | -25 | 25 | 14
O=C1N=c2ccc(Br)cc2=C1c1sc(=O)[nH]c1O | 3 | x | -21 | 42* | x
CCN1CCN(CCNC(=O)c2ccc(/C=C3/Sc4ccccc4N(Cc4cccc(Cl)c4)C3=O)cc2)CC1 | -7 | 56* | 7 | 14 | 36
COc1ccc(CSc2nc3ccccc3c(=O)[nH]2)cc1F | -9 | 50* | -11 | 17 | 16
CCC/C(=C1/c2ccccc2C(=O)N1c1ccccc1)c1ccc2[nH]ccc2c1 | 8 | 58* | 30 | 24 | 0
CCOc1ccccc1CNc1ncnc2ccc(-c3c(C)noc3C)cc12 | 4 | 37 | 34 | 33* | 3
O=C(NC1CCCC1)c1nc(-c2ccco2)oc1-c1ccccc1 | x | -11 | x | x | -1
O=C(Nc1ccccc1N1CCN(C(=O)c2ccccc2)CC1)c1ccc([N+](=O)[O-])o1 | x | 55* | x | x | 12
CC1(C(=O)NNC(=O)c2cccc([N+](=O)[O-])c2)CC1(Br)Br (centres undefined) | -23 | -44 | -17 | 42* | -1
COC(=O)c1ccccc1OC(=O)c1cc2ccccc2oc1=O | -7 | -16 | -29 | 31* | 0
Cn1cc(/C=C/c2cc[n+](C)cc2)c2cc(F)ccc21 | -7 | x | -8 | 44* | x
COc1cc(C(=O)Nn2cnnc2)ccc1OC(F)F | -6 | 5 | -14 | 10 | 5
CCCCNC(=O)Oc1c(Br)cc2sc(=O)oc2c1Br | -2 | x | -2 | 13 | x
Oc1ccccc1/C=N/Nc1nccnc1Cl | -4 | -15 | -33 | 19 | 41*
COC(=O)C1CCN(C2CN(Cc3cn(Cc4ccc(C(F)(F)F)cc4)nn3)S(=O)(=O)C2)CC1 (centres undefined) | x | -7 | x | x | 6
O=C(CN1C(=O)NC2(CCCCCCC2)C1=O)Nc1ccc(OC(F)F)cc1 | -18 | -5 | -4 | 9 | -1
COc1cc(C(=O)OCC(=O)NC2CCCCC2)cc(OC)c1OC | -4 | -26 | -4 | 16 | 0
c1ccc(CCCNCCCn2cnc3c(OCc4ccccc4)ncnc32)cc1 | x | 9 | x | x | 19
CCC(CC)=NNc1ccc(S(N)(=O)=O)cc1[N+](=O)[O-] | 4 | -8 | -1 | 46* | -1
CCOc1ccc2nc(NC(=O)c3ccco3)sc2c1 | 0 | -8 | -9 | 30 | 0
COc1ccc(-n2ccnc2SCC(=O)c2c(N)n(C3CC3)c(=O)[nH]c2=O)cc1 | x | -7 | x | x | 4
SMILES | CHO parental Ca | TAAR1 antagonist | OX1R antag-1 | OX1R antag-2 | TAAR1 ag
O=C(NCC1CCCO1)c1ccc(C(=O)NCC2CCCO2)cc1 (centres undefined) | 8 | 15 | -5 | 18 | 10
CC(Oc1ccc(F)cc1)C(=O)Nc1ccc(S(=O)(=O)NC2=NCCCCC2)cc1 (centres undefined) | 1 | 20 | 7 | 1 | 44*
O=C(N/N=C\c1ccc(COc2ccc([N+](=O)[O-])cc2)o1)c1ccc(Cl)cc1 | 6 | 37 | -2 | 21 | 3
CCOc1ccc(NS(=O)(=O)c2ccc(C(=O)N3CCCCCC3)cc2)cc1 | -1 | 29 | 2 | 27 | 47*
C#CCN1C(=O)[C@]2(OC[C@@H]3Cc4ccccc4[C@@H]3C=C2C)c2ccccc21 | x | 16 | x | x | 1
N#Cc1ccc(-c2ccccc2)nc1SCC(=O)c1cccc(Cl)c1 | 3 | -3 | -2 | 4 | 8
CC(C)C[C@@H]1COc2cccc(N3CCCC3)c2S(=O)(=O)N1 | x | 8 | x | x | -1
COC(=O)c1ccc(CN2C(=O)C(C)N(C(=O)c3c(F)cccc3F)c3ccccc32)cc1 (centres undefined) | -13 | 83* | -29 | 5 | 42*
NS(=O)(=O)c1ccc(CCNCc2cc(Br)ccc2OCc2ccccc2F)cc1 | 60* | 36 | 49* | 20 | 8
FC(F)Sc1ccc(NC(=S)NCC2CCCCC2)cc1 | 22 | 50* | 2 | 32 | 9
Cc1cc(C)c2c(=O)n3c(nc2c1)C(CC(C)C)NC(=O)c1cccnc1-3 (centres undefined) | x | -17 | x | x | -1
Nc1nnn(CC(=O)N/N=C/c2cccc3ccccc23)n1 | -10 | 9 | -12 | 1 | 0
COc1ccc(OC)c(NC(=O)NCCc2c[nH]c3ccccc23)c1 | x | 9 | x | x | 7
CCCCC(=O)Nc1ccc2c3c(cccc13)C(=O)N2CC | -21 | 16 | -21 | 45* | 8
C/C(=N\NC(=O)c1ccccc1)c1cc2cc([N+](=O)[O-])ccc2oc1=O | 6 | -11 | -40 | 36 | 10
CC1CC(C)CN(C(=O)COC(=O)c2cc([N+](=O)[O-])ccc2N2CCOCC2)C1 (centres undefined) | -12 | -14 | -49 | 53* | 4
CC(C)C[C@H](NC(=O)NC1CCCc2ccccc21)C(=O)O (some centres undefined) | -2 | 0 | -7 | 6 | -4
CCCC(=O)OCCNc1cc(SCc2ccco2)c2nonc2c1[N+](=O)[O-] | -14 | 3 | -19 | 68* | -1
CCN(CC)c1ccc(/C=N/NC(=O)c2nnn(-c3nonc3N)c2CN(C)C2CCCCC2)cc1 | x | -36 | x | x | 1
COC(=O)c1cn(NC(=O)Cc2ccc(Cl)cc2)c(=O)c2ccccc12 | -13 | 14 | -26 | 22 | 11
COC(=O)[C@]12C[C@H](CC(=O)NCc3cccc(C(F)(F)F)c3)C(=O)N(Cc3ccccc3)C1=C[C@H](C1CCCC1)O[C@@H]2C | x | -17 | x | x | 0
CCCc1nc2nc(C)c(NS(=O)(=O)c3ccc([N+](=O)[O-])cc3)c(=O)n2[nH]1 | -5 | -7 | -54 | 50* | 2
Cc1c(Cl)cnc(NC(=O)COC(=O)Cc2coc3ccc4ccccc4c23)c1Cl | -15 | -11 | -10 | 19 | -1
CC(NC(=O)CCNS(=O)(=O)c1cccc2nsnc12)c1ccccc1 (centres undefined) | -12 | -32 | -9 | 69* | 1
O=C(CCN1C(=O)C2C3CCC(C3)C2C1=O)Nc1ccc(F)cc1 (centres undefined) | x | 9 | x | x | 0
